ChEMBL document CHEMBL1124503, “The role of position 4 in angiotensin II antagonism: a structure-activity study” (J Med Chem, 1989)
Where a SMILES comes first, the peptide text is derived from it. [ ]: non-standard residue; d: D form. Phe(4-NO2) = N[C@@H](Cc1ccc([N+](=O)[O-])cc1)C(=O)O; Phe(4-B(OH)2) = N[C@@H](Cc1ccc(B(O)O)cc1)C(=O)O; Phe(4-Cl) = N[C@@H](Cc1ccc(Cl)cc1)C(=O)O; Phe(4-F) = N[C@@H](Cc1ccc(F)cc1)C(=O)O; Phe(4-I) = N[C@@H](Cc1ccc(I)cc1)C(=O)O; Sar = CNCC(=O)O

Assays:
Oryctolagus cuniculus [1] = species on record: Oryctolagus cuniculus; assay: Antagonist activity pA2, was measured in the in vitro rabbit aorta strip assay; + = mixed agonist-antagonist effects seen above 100n g/mL; format: functional
In short: (§1)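 Isolated rabbit aorta strip (method of Rioux et al.); pA2 against the ANG II dose-response curve, determined at low antagonist doses within the competitive-inhibition range.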

Oryctolagus cuniculus [2] = species on record: Oryctolagus cuniculus; assay: Agonist, ''ANG II-like'' activity was measured in the in vitro rabbit aorta strip assay; + = mixed agonist-antagonist effects seen above 100n g/mL; format: functional
In short: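 Isolated rabbit aorta strip (method of Rioux et al.); contractile agonist activity expressed as percent of the response to ANG II.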

[3] = molecular target: Angiotensin II receptor (Rattus norvegicus) (UniProt P29089+P25095+P35351); assay: In vivo blood pressure increase produced by a 1 ug bolus i.v.; format: functional, organism-based
In short: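 Rat blood pressure assay (Regoli et al.); agonist activity read as the mmHg rise in blood pressure after a 1 μg intravenous bolus of compound.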

[4] = system: Angiotensin II receptor (Oryctolagus cuniculus); assay: Angiotensin II-like agonist activity, measured in the in vitro rabbit aorta strip assay
Oryctolagus cuniculus [5] = species on record: Oryctolagus cuniculus; assay: Antagonist activity pA2, was measured in the in vitro rabbit aorta strip assay; format: functional; settings: read-out: pA2 (converted); in short: as §1
Rattus norvegicus [6] = assay: Residual ANG II-like antagonist activity, ID50 was measured in vivo, in the rat blood pressure assay; format: functional
Rattus norvegicus [7] = species on record: Rattus norvegicus; assay: Antagonist activity pA2, was measured in the in vitro rat uterus strip assay; format: functional; settings: read-out: pA2 (converted)
Rattus norvegicus [8] = assay: Residual ANG II-like antagonist activity, ID50 was measured in vivo, in the rat blood pressure assay; + means slight antagonist effect; format: functional, organism-based; settings: filed as antagonist
Rattus norvegicus [9] = assay: Residual ANG II-like antagonist activity, ID50 was measured in vivo, in the rat blood pressure assay; Partial angonist; format: functional, organism-based; settings: filed as partial agonist

Row | Compound | pA2 (Oryctolagus cuniculus [1]) | Activity (Oryctolagus cuniculus [2]) | Blood pressure [3] [mmHg] | Activity [4] [%] | Kb (Oryctolagus cuniculus [5]) [nM] | ID50 (Rattus norvegicus [6]) [ng min-1 rat-1] | Kb (Rattus norvegicus [7]) [nM] | ID50 (Rattus norvegicus [8]) | ID50 (Rattus norvegicus [9])
1 | CC[C@H](C)[C@H](NC(=O)[C@H](Cc1ccc([N+](=O)[O-])cc1)NC(=O)[C@@H](NC(=O)[C@H](CCCN=C(N)N)NC(=O)CNC)C(C)C)C(=O)N[C@@H](Cc1c[nH]cn1)C(=O)N1CCC[C@H]1C(=O)N[C@@H](Cc1ccccc1)C(=O)O (H-[Sar]RV[Phe(4-NO2)]IHPF-OH) | mixed agonist-antagonist effects seen above 100n g/mL | mixed agonist-antagonist effects seen above 100n g/mL | – | – | – | – | – | – | –
2 | CC[C@H](C)[C@H](NC(=O)[C@H](Cc1ccccc1)NC(=O)[C@@H](NC(=O)[C@H](CCCN=C(N)N)NC(=O)CNC)C(C)C)C(=O)N[C@@H](Cc1c[nH]cn1)C(=O)N1CCC[C@H]1C(=O)N[C@H](Cc1ccc(O)cc1)C(=O)O | – | – | 5 | 0 | 100 | 30 | – | – | –
3 | CC[C@H](C)[C@H](NC(=O)[C@H](Cc1ccc(O)cc1)NC(=O)[C@@H](NC(=O)[C@H](CCCN=C(N)N)NC(=O)CNC)C(C)C)C(=O)N[C@@H](Cc1c[nH]cn1)C(=O)N1CCC[C@H]1C(=O)N[C@H](Cc1ccc(O)cc1)C(=O)O | – | – | 15 | 0 | 5.62 | 20 | – | – | –
4 | CC[C@H](C)[C@H](NC(=O)[C@@H]1CCCN1C(=O)[C@H](Cc1c[nH]cn1)NC(=O)[C@@H](NC(=O)[C@H](Cc1ccc(Cl)cc1)NC(=O)[C@@H](NC(=O)[C@H](CCCN=C(N)N)NC(=O)CNC)C(C)C)[C@@H](C)CC)C(=O)O (H-[Sar]RV[Phe(4-Cl)]IHPI-OH) | – | – | 2 | 0 | > 1000 | 500 | – | – | –
5 | CC[C@H](C)[C@H](NC(=O)[C@@H]1CCCN1C(=O)[C@H](Cc1c[nH]cn1)NC(=O)[C@@H](NC(=O)[C@H](Cc1ccc(B(O)O)cc1)NC(=O)[C@@H](NC(=O)[C@H](CCCN=C(N)N)NC(=O)CNC)C(C)C)[C@@H](C)CC)C(=O)O (H-[Sar]RV[Phe(4-B(OH)2)]IHPI-OH) | – | – | 0 | 0 | 2000 | 500 | – | – | –
6 | CC[C@H](C)[C@H](NC(=O)[C@H](Cc1ccc(F)cc1)NC(=O)[C@@H](NC(=O)[C@H](CCCN=C(N)N)NC(=O)CNC)C(C)C)C(=O)N[C@@H](Cc1c[nH]cn1)C(=O)N1CCC[C@H]1C(=O)N[C@H](Cc1ccccc1)C(=O)O | – | – | 10 | 0 | 141 | 50 | – | – | –
7 | CCOc1ccc(C[C@H](NC(=O)[C@@H](NC(=O)[C@H](CCCN=C(N)N)NC(=O)CNC)C(C)C)C(=O)N[C@H](C(=O)N[C@@H](Cc2c[nH]cn2)C(=O)N2CCC[C@H]2C(=O)N[C@H](C(=O)O)[C@@H](C)CC)[C@@H](C)CC)cc1 | – | – | 5 | 0 | > 1000 | >1000 | – | – | –
8 | H-DRVFIHPY-OH | – | – | – | – | – | – | 240 | – | –
9 | CC[C@H](C)[C@H](NC(=O)[C@@H]1CCCN1C(=O)[C@H](Cc1c[nH]cn1)NC(=O)[C@@H](NC(=O)[C@H](Cc1ccccc1)NC(=O)[C@@H](NC(=O)[C@H](CCCN=C(N)N)NC(=O)CNC)C(C)C)[C@@H](C)CC)C(=O)O (H-[Sar]RVFIHPI-OH) | – | – | 2.7 | 0 | 3.16 | 80 | – | – | –
10 | H-DRVFIHPF-OH | – | – | 20 | 11 | – | – | – | Partial antagonist | –
11 | CC[C@H](C)[C@H](NC(=O)[C@H](Cc1ccc(OC)cc1)NC(=O)[C@@H](NC(=O)[C@H](CCCN=C(N)N)NC(=O)CNC)C(C)C)C(=O)N[C@@H](Cc1c[nH]cn1)C(=O)N1CCC[C@H]1C(=O)N[C@@H](Cc1ccccc1)C(=O)O | – | – | 20 | 0 | 79.4 | 250 | – | – | –
12 | CC[C@H](C)[C@H](NC(=O)[C@@H]1CCCN1C(=O)[C@H](Cc1c[nH]cn1)NC(=O)[C@@H](NC(=O)[C@H](Cc1ccc(F)cc1)NC(=O)[C@@H](NC(=O)[C@H](CCCN=C(N)N)NC(=O)CNC)C(C)C)[C@@H](C)CC)C(=O)O (H-[Sar]RV[Phe(4-F)]IHPI-OH) | – | – | 0 | 0 | 158 | 750 | – | – | –
13 | CC[C@H](C)[C@H](NC(=O)[C@@H]1CCCN1C(=O)[C@H](Cc1c[nH]cn1)NC(=O)[C@@H](NC(=O)[C@H](Cc1ccc(OC)cc1)NC(=O)[C@@H](NC(=O)[C@H](CCCN=C(N)N)NC(=O)CNC)C(C)C)[C@@H](C)CC)C(=O)O | – | – | 3 | 0 | 79.4 | 100 | – | – | –
14 | CC[C@H](C)[C@H](NC(=O)[C@H](Cc1ccc(I)cc1)NC(=O)[C@@H](NC(=O)[C@H](CCCN=C(N)N)NC(=O)CNC)C(C)C)C(=O)N[C@@H](Cc1c[nH]cn1)C(=O)N1CCC[C@H]1C(=O)N[C@@H](Cc1ccccc1)C(=O)O (H-[Sar]RV[Phe(4-I)]IHPF-OH) | – | – | 80 | 0 | 251 | – | – | – | Partial agonist
15 | CC[C@H](C)[C@H](NC(=O)[C@H](Cc1ccccc1)NC(=O)[C@@H](NC(=O)[C@H](CCCN=C(N)N)NC(=O)CNC)C(C)C)C(=O)N[C@@H](Cc1c[nH]cn1)C(=O)N1CCC[C@H]1C(=O)N[C@@H](Cc1ccc(O)cc1)C(=O)O | – | – | 5.5 | 0 | 31.6 | 50 | – | – | –
16 | H-DRVYIHPC-OH | – | – | – | – | – | – | 6.03 | – | –
17 | CC[C@H](C)[C@H](NC(=O)[C@@H]1CCCN1C(=O)[C@H](Cc1c[nH]cn1)NC(=O)[C@@H](NC(=O)[C@H](Cc1ccc(O)cc1)NC(=O)[C@@H](NC(=O)[C@H](CCCN=C(N)N)NC(=O)[C@@H](N)CC(=O)O)C(C)C)[C@@H](C)CC)C(=O)O | – | – | – | – | – | – | 5.01 | – | –
18 | CC[C@H](C)[C@H](NC(=O)[C@H](Cc1ccc(F)cc1)NC(=O)[C@@H](NC(=O)[C@H](CCCN=C(N)N)NC(=O)[C@@H](N)CC(=O)O)C(C)C)C(=O)N[C@@H](Cc1c[nH]cn1)C(=O)N1CCC[C@H]1C(=O)N[C@@H](Cc1ccccc1)C(=O)O (H-DRV[Phe(4-F)]IHPF-OH) | – | – | – | – | – | – | 501 | – | –
19 | CCOc1ccc(C[C@H](NC(=O)[C@@H](NC(=O)[C@H](CCCN=C(N)N)NC(=O)CNC)C(C)C)C(=O)N[C@H](C(=O)N[C@@H](Cc2c[nH]cn2)C(=O)N2CCC[C@H]2C(=O)N[C@@H](Cc2ccccc2)C(=O)O)[C@@H](C)CC)cc1 | – | – | 2.5 | 0.1 | – | 150 | > 1000 | – | –
20 | CC[C@H](C)[C@H](NC(=O)[C@H](Cc1ccc(Cl)cc1)NC(=O)[C@@H](NC(=O)[C@H](CCCN=C(N)N)NC(=O)CNC)C(C)C)C(=O)N[C@@H](Cc1c[nH]cn1)C(=O)N1CCC[C@H]1C(=O)N[C@@H](Cc1ccccc1)C(=O)O (H-[Sar]RV[Phe(4-Cl)]IHPF-OH) | – | – | 5.5 | 0 | 31.6 | 30 | – | – | –
21 | CC[C@H](C)[C@H](NC(=O)[C@H](Cc1ccc(F)cc1)NC(=O)[C@@H](NC(=O)[C@H](CCCN=C(N)N)NC(=O)CNC)C(C)C)C(=O)N[C@@H](Cc1c[nH]cn1)C(=O)N1CCC[C@H]1C(=O)N[C@@H](Cc1ccccc1)C(=O)O | – | – | 22 | 0 | 31.6 | 150 | – | – | –
